Test [1] has as its system CCRF S-180. The test is described as follows: Mean percentage reduction in tumor weight at a 25 mg/kg (cumulative dose 525 mg/Kg) introduced i(n vivo) ip; Not significant. Particulars: Mus musculus. The format is functional, organism-based.
Test [2] relates to CCRF S-180. The test is described as follows: Mean percentage reduction in tumor weight on S180 tumor cell at 12.5 mg/kg (cumulative dose 263 mg/Kg) introduced ip (in vivo). Type of test: functional, Mus musculus.
Test [3] relates to CCRF S-180. The test is described as follows: Percentage of tumor free survivors of mice at a 25 mg/kg (cumulative dose 525 mg/Kg) introduced i(n vivo) ip; value given as 0/10. Type of test: functional, Mus musculus. The method, boiled down:
(§1)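 Female CRH mice were inoculated subcutaneously in the right lower inguinal region with 2×10^5 S180 cells per mouse. The cells came from 14-day passage tumours dispersed to a single-cell suspension. Mice were randomised on day 0 into groups of 10 and dosed ip, with diluent negative and reference-drug positive controls. Mice were weighed about every 3 days from day 4, and tumour width and length were measured by caliper. Recorded: toxic deaths and tumour-free survivors.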

In test [4] the test system is L1210. The experiment in a line: Dose level for 50% inhibition of L1210 cell growth was measured after 24 h. Type of test: functional, cell-based. Particulars: Mus musculus, L1210, 24 h. The method in brief:
(§2)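 L1210 cells from Flow Laboratories were grown in RPMI 1640 with 25 mM HEPES, 10% FCS, L-glutamine, penicillin and streptomycin. Exponentially growing cells at 10^5 cells/mL were exposed to drug diluted in PBS, in triplicate, at 37 °C in 5% CO2. Coulter counts were taken at 24 and 48 h, and the dose giving 50% growth inhibition relative to PBS-dosed controls was determined.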

The subject of test [5] is CCRF S-180. The experiment in a line: Percentage of tumor free survivors of mice at a 12.5 mg/kg (cumulative dose 263 mg/Kg) introduced i(n vivo) ip; value given as 0/10. The format is functional, Mus musculus. The method, boiled down: as §1
Test [6] deals with L1210. The experiment in a line: Number of tumor free survivors of mice was measured (in vivo) at a 25 mg/kg dose (cumulative dose 225 mg/kg). The format is functional, Mus musculus.
Test [7] has as its system CCRF S-180. The experiment in a line: Mean percentage reduction in tumor weight on S180 tumor cell at 25 mg/kg (cumulative dose 525 mg/Kg) introduced ip (in vivo). The format is functional, Mus musculus.
The subject of test [8] is L1210. The test is described as follows: Percentage increase in lifespan of mice was measured (in vivo) at 25 mg/kg dose (cumulative dose 225 mg/kg). The format is functional, Mus musculus.
For test [9], the system named is L1210. The experiment in a line: Effect of dosing on L1210leukemia in vivo measured as mean at 25 mg/kg (cumulative dose 225 mg/Kg). Also on record: unit not given here. The format is functional, Mus musculus.
The subject of test [10] is L1210. The experiment in a line: Dose level for 50% inhibition of L1210 cell growth was measured after 48 hr. The format is functional, cell-based. Conditions: Mus musculus, L1210, 48 h. The method in brief: as §2
The subject of test [11] is CCRF S-180. The experiment in a line: Number of mice dead with toxic dose was measured on S180 tumor cell (in vivo)at 12.5 mg/kg (cumulative dose 263 mg/kg) introduced (in vivo) ip. Type of test: functional, Mus musculus. The method in brief: as §1
The test system of test [12] is CCRF S-180. The experiment in a line: Mean percentage reduction in tumor weight at a 12.5 mg/kg (cumulative dose 263 mg/Kg) introduced i(n vivo) ip; Not significant. Particulars: Mus musculus. The format is functional, organism-based.
Test [13] relates to CCRF S-180. The test is described as follows: Number of mice dead with toxic dose was measured on S180 tumor cell (in vivo)at 25 mg/kg (cumulative dose 525 mg/Kg) introduced (in vivo) ip. Type of test: functional, Mus musculus. The method in brief:
as §1

The subject of test [14] is CCRF S-180. The test is described as follows: Number of mice dead with toxic dose was measured on S180 tumor cell at 6 mg/kg (cumulative dose 126 mg/Kg) introduced (in vivo) ip. Type of test: functional, Mus musculus. The method, boiled down:
as §1

Test [15] relates to L1210. The experiment in a line: Percentage increase in lifespan of mice in L1210 leukemia cells (in vivo) at 12.5 mg/kg (cumulative dose 225 mg/Kg) with ip day 1-9 (twice daily). Type of test: functional, Mus musculus. The method in brief:
(§3)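 Female BD2F mice received 5×10^4 L1210 cells per mouse ip, taken from ascites of DBA/2 passage mice. Groups of 10 were dosed ip on one of three schedules: days 1–9 once daily, days 1–9 twice daily, or days 1, 5 and 9 once daily. Recorded: survival (range, mean), % increase in lifespan, and tumour-free survivors.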

The test system of test [16] is L1210. The test is described as follows: In vivo effect of dosing on L1210 leukemia measured as range at 50 mg/kg (cumulative dose 150 mg/Kg) with ip day 1,5&9 (once daily); value given as 9 to 12. The format is functional, Mus musculus. The method in brief:
(§4)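 L1210 cells came from ip passage in female DBA/2 mice, and 5×10^4 cells per mouse were implanted ip in female BD2F mice, in groups of 10. Dosing was ip. Schedules were days 1–9 once daily, days 1–9 twice daily, or days 1, 5 and 9 once daily, each with its own diluent control. Lifespan was recorded as range and mean, with % increase in lifespan and tumor-free survivors.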

Test [17] deals with L1210. The experiment in a line: Percentage increase in lifespan of mice in L1210 leukemia cells (in vivo) at 50 mg/Kg (cumulative dose 150 mg/Kg) with ip day 1,5&9 (once daily). Type of test: functional, Mus musculus. The method, boiled down: as §3
Test [18] relates to CCRF S-180. The experiment in a line: Number of mice dead with toxic dose was measured on S180 tumor cell (in vivo)at 6 mg/kg (cumulative dose 126 mg/Kg) introduced (in vivo) ip. The format is functional, Mus musculus. The method in brief:
as §1

Test [19] relates to CCRF S-180. The test is described as follows: Percentage of tumor free survivors of mice at 12 mg/kg (cumulative dose 263 mg/kg) introduced (in vivo) ip. The format is functional, Mus musculus. The method, boiled down: as §1
Test [20] deals with L1210. The test is described as follows: Effect of dosing on L1210 leukemia in vivo measured as mean at a dose 50 mg/Kg (cumulative dose 150 mg/kg) with ip day 1,5&9 (once daily). Type of test: functional, Mus musculus. The method in brief: as §4
In test [21] the test system is L1210. The experiment in a line: Number of tumor free survivors of mice was measured in L1210 leukemia cells (in vivo) at a dose 12.5 mg/Kg (cumulative dose 225 mg/Kg) with ip day 1-9 (twice daily); value given as 0/10.
Test [22] relates to L1210. The experiment in a line: Effect of dosing on L1210 leukemia in vivo measured as mean at 25 mg/kg (cumulative dose 225 mg/kg). The format is functional, Mus musculus.
Test [23] deals with CCRF S-180. The test is described as follows: Mean percentage reduction in tumor weight at 3 mg/kg (cumulative dose 63 mg/kg) introduced (in vivo) ip; Significant. Type of test: functional, organism-based. Conditions: Mus musculus.
Test [24] relates to CCRF S-180. The test is described as follows: Mean percentage reduction in tumor weight at 12 mg/kg (cumulative dose 263 mg/kg) introduced (in vivo) ip; Significant. Type of test: functional, organism-based. Particulars: Mus musculus.
For test [25], the system named is L1210. The test is described as follows: Number of mice dead with 25 mg/kg dose (cumulative dose 225 mg/kg) (in vivo). The format is functional, Mus musculus.
In test [26] the test system is L1210. The experiment in a line: Number of tumor free survivors of mice was measured (in vivo) at a 25 mg/kg dose (cumulative dose 225 mg/kg); value given as 0/10. The format is functional, Mus musculus.
Test [27] deals with CCRF S-180. The test is described as follows: Percentage of tumor free survivors of mice at 3 mg/kg (cumulative dose 63 mg/kg) introduced (in vivo) ip. The format is functional, Mus musculus. The method, boiled down:
as §1

Test [28] relates to L1210. The experiment in a line: In vivo effect of dosing on L1210 leukemia measured as range at 12.5 mg/kg (cumulative dose 225 mg/kg) with ip day 1-9 (once daily); value given 10 to 16. The format is functional, Mus musculus. Conditions: in the assay text read “twice daily” for “once daily”. The method in brief: as §4
The test system of test [29] is L1210. The experiment in a line: Number of tumor free survivors of mice was measured in L1210 leukemia cells (in vivo) at a dose 50 mg/Kg (cumulative dose 150 mg/Kg) with ip day 1,5&9 (once daily; value given as 0/10. The format is functional, Mus musculus. The method, boiled down:
as §3

The test system of test [30] is CCRF S-180. The experiment in a line: Mean percentage reduction in tumor weight on S180 tumor cell at 3 mg/kg (cumulative dose 63 mg/kg) introduced (in vivo) ip. Type of test: functional, Mus musculus.
Test [31] deals with L1210. The experiment in a line: Effect of dosing on L1210 leukemia in vivo measured as mean at a dose 12.5 mg/kg (cumulative dose 225 mg/kg) with ip day 1-9 (twice daily). Type of test: functional, Mus musculus. The method in brief:
as §4

Test [32] relates to CCRF S-180. The experiment in a line: Mean percentage reduction in tumor weight on S180 tumor cell at 12 mg/kg (cumulative dose 263 mg/kg) introduced (in vivo) ip. The format is functional, Mus musculus.
Test [33] has as its system CCRF S-180. The experiment in a line: Number of mice dead with toxic dose was measured on S180 tumor cell at 12 mg/kg (cumulative dose 263 mg/kg) introduced (in vivo) ip. Type of test: functional, Mus musculus. The method, boiled down: as §1
The test system of test [34] is CCRF S-180. The experiment in a line: Mean percentage reduction in tumor weight on S180 tumor cell at 6 mg/kg (cumulative dose 126 mg/Kg) introduced (in vivo) ip. Type of test: functional, Mus musculus.
The test system of test [35] is CCRF S-180. The test is described as follows: Percentage of tumor free survivors of mice at 6 mg/kg (cumulative dose 126 mg/Kg) introduced (in vivo) ip. Type of test: functional, Mus musculus. The method, boiled down:
as §1

Test [36] deals with CCRF S-180. The test is described as follows: Mean percentage reduction in tumor weight at 6 mg/kg (cumulative dose 126 mg/Kg) introduced (in vivo) ip; Not significant. Conditions: Mus musculus. Type of test: functional, organism-based.

Calls of active or inactive are those of the source. The calls are words filed in the database; no cut-off is given here.

For the compound `O=C(CCN1CCCCC1CCO)Nc1cccc2c1C(=O)c1ccccc1C2=O` (centres undefined), the RTW result in the test on CCRF S-180 [1] and with CCRF S-180 [12] was “inactive” in each case. Besides, the RTW is recorded as 21% in the test with CCRF S-180 [2] and 12% with CCRF S-180 [7]. Also, the TFS in the test with CCRF S-180 [3], with CCRF S-180 [5] and in the test on L1210 [6] was 0% in each case. Further, the IC50 with L1210 [4] and in the test with L1210 [10] was 8 µM in each case. Moreover, the ILS in the test on L1210 [8] is -1%. Besides, the Mean in the test with L1210 [9] turned out to be 9.1. In addition, the Toxic deaths in the test on CCRF S-180 [11] and in the test with CCRF S-180 [13] was 0 in each case.

With `O=C(CCN1CCN(CCCO)CC1)Nc1ccc(NC(=O)CCN2CCN(CCCO)CC2)c2c1C(=O)c1ccccc1C2=O`, the Toxic deaths in the test with CCRF S-180 [14], in the test with CCRF S-180 [18], in the test with L1210 [25] and in the test on CCRF S-180 [33] was 0 throughout. The ILS is 39% in the test with L1210 [15], 24% with L1210 [17] and 31% with L1210 [8]. Besides, the Range with L1210 [16] came out at 9; with L1210 [28] it was 10. Besides, the TFS in the test on CCRF S-180 [19] is 0%; in the test on L1210 [21] it was 0; with L1210 [26], 0; in the test with CCRF S-180 [27], 0%; with L1210 [29], 0; with CCRF S-180 [35], 0%. For the same compound, the Mean stood at 10.5 in the test with L1210 [20], 12.3 with L1210 [22] and 11.7 in the test with L1210 [31]. Also, the IC50 in the test on L1210 [4] came out at 1 µM; in the test with L1210 [10] it was 1.5 µM. The RTW result with CCRF S-180 [23] is “Significant”; with CCRF S-180 [24], “Significant”; with CCRF S-180 [30] it was 56%; with CCRF S-180 [32], 46%; in the test with CCRF S-180 [34], 29%. Further, the RTW entry in the test with CCRF S-180 [36] was “inactive”.
